From PubChem
NCF1 inh = p47phox (human) inhibition | P14598 | p47phox/p22phox peptide binding, fluorescence polarization, 2 h | inhibition, % at 24.7 µM | actives 0.53% (n = 220,000) | AID 1274;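 active = inhibition above about 30%, limit read from the data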
ROMK mod = human ROMK K+ channel modulation, primary screen | B-score at 10 µM | actives 2% (n = 130,000) | Tet-inducible ROMK, thallium flux fluorescence; actives lie on both sides | P48048;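 active = signal ratio slope over the read window, or its plate-corrected B-score, at least 3 SD from the plate mean, either direction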;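 also: B-score of the F/F0 ratio slope over 7 to 12 s after thallium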
Cl transport mod = modulates chloride dependent transport by human KCC2; Q9H2X9; KCC2 cells, thallium flux FluoZin-2 fluorescence; B-score of Tl+ flux slope (higher = more flux/activation; lower = inhibition) at 10 µM; actives 2.2% (n = 190,000); AID 1456;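 active = thallium flux slope and its plate-corrected score both differing from the plate sample mean at a set confidence after two filtering rounds, in either direction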;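 also: slope of fluorescence scaled to starting intensity during 10 to 20 s after thallium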
Target sequence (Q9H2X9 whole entry, looked up): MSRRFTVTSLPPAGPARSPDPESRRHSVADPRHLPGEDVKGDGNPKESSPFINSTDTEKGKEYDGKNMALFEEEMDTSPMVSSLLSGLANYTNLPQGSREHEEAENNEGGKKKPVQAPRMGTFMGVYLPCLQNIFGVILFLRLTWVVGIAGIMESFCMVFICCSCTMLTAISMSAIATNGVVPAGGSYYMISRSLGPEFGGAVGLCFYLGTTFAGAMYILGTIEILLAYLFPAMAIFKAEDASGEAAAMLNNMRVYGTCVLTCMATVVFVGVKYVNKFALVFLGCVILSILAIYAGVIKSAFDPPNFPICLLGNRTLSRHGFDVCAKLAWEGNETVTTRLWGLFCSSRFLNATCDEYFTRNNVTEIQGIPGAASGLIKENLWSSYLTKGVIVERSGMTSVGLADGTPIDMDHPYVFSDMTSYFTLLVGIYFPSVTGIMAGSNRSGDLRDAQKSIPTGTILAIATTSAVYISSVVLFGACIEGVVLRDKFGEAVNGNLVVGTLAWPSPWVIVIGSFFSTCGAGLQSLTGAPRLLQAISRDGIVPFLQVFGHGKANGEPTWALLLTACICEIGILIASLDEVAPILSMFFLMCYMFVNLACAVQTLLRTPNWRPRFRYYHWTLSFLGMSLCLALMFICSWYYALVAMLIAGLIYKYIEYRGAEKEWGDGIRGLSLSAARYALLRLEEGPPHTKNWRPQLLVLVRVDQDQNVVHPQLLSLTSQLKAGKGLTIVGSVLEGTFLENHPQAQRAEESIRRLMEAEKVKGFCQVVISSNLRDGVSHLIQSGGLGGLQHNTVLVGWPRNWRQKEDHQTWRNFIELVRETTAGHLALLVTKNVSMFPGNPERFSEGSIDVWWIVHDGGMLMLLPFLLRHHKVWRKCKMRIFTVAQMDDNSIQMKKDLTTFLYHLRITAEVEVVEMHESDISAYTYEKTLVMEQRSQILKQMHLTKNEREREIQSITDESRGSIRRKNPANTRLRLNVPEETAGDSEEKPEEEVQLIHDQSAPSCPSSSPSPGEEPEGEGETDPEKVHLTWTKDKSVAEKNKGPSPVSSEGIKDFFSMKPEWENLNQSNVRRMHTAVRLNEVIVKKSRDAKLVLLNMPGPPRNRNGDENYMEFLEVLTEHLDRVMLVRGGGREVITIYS
WT yeast gro inh = growth inhibition of WT yeast, mitochondrial fusion screen; AID 1362; inhibition, % at 10 µM; mitochondrial fusion phenotypic screen, WT strain; actives 2.1% (n = 190,000); in the data active = inhibition above about 58%; tested in S. cerevisiae
14-3-3 Bad inh = disrupts binding of bovine 14-3-3 zeta to phospho-Bad peptide | actives 0.71% (n = 220,000) | P63103 | inhibition, % at 21.7 µM | TR-FRET 14-3-3zeta/Dy647-pBad peptide displacement, 1 h | AID 781;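 active = inhibition above about 70%, limit read from the data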
RBBP9 inh = blocks human serine hydrolase RBBP9; O75884; recombinant RBBP9, FP-Rh probe fluorescence polarization; inhibition, % at 7.94 µM; actives 0.2% (n = 220,000);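 active = inhibition above the campaign mean of all tested compounds plus 3 SD, cut at about 14% in these data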
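Test system – recombinant human RBBP9 · Input – RBBP9 2.5 µM in dispensing solution, pre-mixing · Medium – Tris buffer pH 8.0, NaCl, Pluronic · Schedule – preincubation 30 min plus labeling 45 min at 25 °C · Measured by – fluorescence polarization · Measure – % inhibition · Controls – DMSO and no-protein wells · Replicates – one well per compound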
Each line names hits and unclear results; the compound was inactive in the other large screens. An excerpt weighted towards active compounds, which were near 5.8% of everything screened.

CCOCCCNCc1ccc(OCc2ccccc2C)c(OC)c1	none (no result: ROMK mod)
NC1CCN(c2c(F)cc3c(=O)c(C(=O)O)cn(C4CC4)c3c2Cl)C1 (centres undefined)	none (no result: ROMK mod, WT yeast gro inh)
S=c1[nH]c2cc(Cl)ccc2s1	Cl transport mod 24 (no result: ROMK mod)
O=C(NC1CCCCC1)C(c1ccc(F)cc1)N(CCc1ccccc1)C(=O)CN1C(=O)c2ccccc2S1(=O)=O (centres undefined)	NCF1 inh 31 (no result: ROMK mod)
COc1nc(N/N=C/c2ccc(-c3ccccc3[N+](=O)[O-])o2)nc(N2CCOCC2)n1	none
COc1ccc(-c2cc(-c3nnc(COC(=O)CC4CC5CCC4C5)o3)c3ccccc3n2)cc1OC (centres undefined)	none
COc1ccc(/C=C2/CCc3ccccc3C2=O)cc1CN1CCOCC1	none
CCC(CC)=NNc1cccc([N+](=O)[O-])c1	none (no result: ROMK mod)
Cc1ccc(Sc2cnn(-c3ccccc3)c(=O)c2Cl)cc1	WT yeast gro inh 76
CC(=O)Nc1nonc1NC(C)=O	none (no result: Cl transport mod)
CC(C)C1Nc2ccc(S(N)(=O)=O)cc2C2C=CCC21 (centres undefined)	none (no result: ROMK mod)
CCOC(=O)CC1(c2ccccc2)CCOC(C)(C)C1 (centres undefined)	none
Cc1ccc(-n2ncc3c(NNC(=O)Cc4ccccc4)ncnc32)cc1	none (no result: ROMK mod)
Cc1c(C(=O)O)c(C(=O)O)nc2ccc(N3CCOCC3)cc12	none
On1c(-c2ccc(Cl)cc2)nc2ccccc21	WT yeast gro inh 79
CC(C)Cn1c(N)c(C(=O)COC(=O)c2cc(C(F)(F)F)nc3c(C(F)(F)F)cccc23)c(=O)n(C)c1=O	WT yeast gro inh 61
COc1ccccc1/C=N/NC(=Nc1ccc(C)cc1)c1nc2ccccc2s1	none (no result: ROMK mod)
NC(=NCCc1c[nH]c2ccccc12)NC(=O)c1ccc(F)cc1	none (no result: ROMK mod, WT yeast gro inh)
O=C(Nc1cccc(-c2cn3ccccc3n2)c1)C1CC1	NCF1 inh 67 (no result: ROMK mod, Cl transport mod)
COc1ccc(-c2nc3ccccc3s2)cc1O	WT yeast gro inh 59
O=C(CC1Sc2ccccc2NC1=O)NCc1ccc(Cl)cc1 (centres undefined)	none
CCc1ccc2nc(N3C(=O)c4oc5ccccc5c(=O)c4C3c3ccc(OC)c(OC)c3)sc2c1 (centres undefined)	NCF1 inh 38 (no result: ROMK mod)
CCc1cc(C(=O)NNC(=S)Nc2cccc(C)c2)cs1	Cl transport mod 9.3 (no result: ROMK mod)
COc1cccc(Nc2nc(NCC3CCCO3)c3ccccc3n2)c1 (centres undefined)	none
COc1ccccc1NC(=O)N(Cc1cc2cc(OC)c(OC)cc2[nH]c1=O)CC1CCCO1 (centres undefined)	Cl transport mod -3.3
Cc1cccc(NC(=S)NNC(=O)c2csc(C(C)C)c2)c1	Cl transport mod 16
O=C(Cn1nnc2ccccc21)OCC(=O)c1ccc(F)cc1	none (no result: ROMK mod, WT yeast gro inh)
O=C(CCN1C(=O)c2ccccc2S1(=O)=O)Nc1cccc2ccccc12	none
COc1ccc(C(=O)NCC(=O)N/N=C/c2cccc(OC(=O)c3ccco3)c2)cc1OC	none
CC(Sc1nnc2ccccn12)C(=O)Nc1ccc2c(c1)OCO2 (centres undefined)	none
CCOc1ccc(Oc2c(/C=N/NC(=O)COc3ccccc3OC)c(C)nn2-c2ccccc2)cc1	WT yeast gro inh 67
CC(=O)Nc1ccc(NC(=O)C2CCCN2/C=C/C(=O)C(F)(F)F)cc1 (centres undefined)	none
COc1cccc(-c2nnc(Nc3nc4c(F)cccc4s3)o2)c1	ROMK mod 9.44, Cl transport mod 38.9
Cn1c(Cc2ccccc2)nnc1SCC(=O)N1CCN(c2ccccc2)CC1	none
CCc1ccc(/C=C/C(=O)c2cc(Br)ccc(=O)c2O)cc1	Cl transport mod 8
CN(C)/C=C/c1c([N+](=O)[O-])c2ccc(O)cc2n1-c1ccccc1	none (no result: ROMK mod, Cl transport mod, WT yeast gro inh)
COc1cc(OC)c(-c2c3cc(O)c(=O)cc-3oc3cc(O)c(O)cc23)cc1OC	WT yeast gro inh 59 (no result: ROMK mod)
COc1ccc(-c2nc(-c3ccccn3)no2)cc1	WT yeast gro inh 64
COc1ccc(C(=O)c2c[nH]c(C(=O)N=CN(C)C)c2)cc1	none
COc1ccc(NC(=O)CSc2nc(C)cc(C)n2)cc1	none (no result: Cl transport mod)
O=C(O)COc1ccc(/C=N/NC(=O)c2ccc(-c3csc(Nc4ccc(Cl)cc4)n3)cc2)cc1	14-3-3 Bad inh 94.4 (no result: ROMK mod, WT yeast gro inh)
NC(=O)c1nnn(-c2nonc2N)c1-c1ccc([N+](=O)[O-])cc1	none (no result: ROMK mod)
O=C(NC(=S)N1CCN(c2ccc([N+](=O)[O-])cc2)CC1)c1ccccc1F	none
Clc1ccc(-c2cc3ccccc3nc2N2CCOCC2)cc1	none (no result: Cl transport mod)
C#CCNC(=O)C1CCN(c2ccc(S(=O)(=O)N3CCOCC3)cc2Cl)CC1	none
N#CC(C(N)=O)=C1CCCCC1	NCF1 inh 75 (no result: WT yeast gro inh)
Cc1sc2nc[nH]c(=S)c2c1-c1ccccc1	ROMK mod 6.4, Cl transport mod 30.7
O=C1CC(Cc2ccccc2)C(=O)N1CCCn1ccnc1 (centres undefined)	14-3-3 Bad inh 75
Cc1cc(C)nc(N/N=C/c2cn[nH]c2-c2ccc(F)cc2)n1	none (no result: ROMK mod, WT yeast gro inh)
O=C(CCCOc1ccc(Cl)cc1Cl)N1CCc2ccccc2C1	WT yeast gro inh 80 (no result: ROMK mod)
Cc1csc(NC(=O)C2CCCN(S(=O)(=O)c3cccnc3)C2)n1 (centres undefined)	none (no result: ROMK mod)
O=C(Nc1nnc(-c2ccncc2)o1)c1cccc(N2C(=O)CCC2=O)c1	none
CC(C)C(=O)N1CCC(CN=Cc2c(O)n(C3CCCCC3)c(=O)n(C3CCCCC3)c2=O)CC1	WT yeast gro inh 77 (no result: Cl transport mod)
O=C(OCc1ccccc1)N1CCCC1/C=C/CN1CCOCC1 (centres undefined)	none
O=S(=O)(NCCSCc1c(Cl)cccc1Cl)c1ccc2c(c1)OCCO2	none (no result: ROMK mod)
Cc1ccc(NC2=C(NC(=O)c3ccccc3)C(=O)c3ccccc3C2=O)cc1Cl	WT yeast gro inh 67.9 (no result: ROMK mod)
CCC(/C=C1\Sc2ccc(OC)cc2N1CC)=C\c1sc2ccc(OC)cc2[n+]1CCCS(=O)(=O)[O-]	WT yeast gro inh 75
Cc1cccc(-n2c(CCc3ccccc3)nnc2SCC(=O)c2ccccc2)c1	WT yeast gro inh 68
COc1cc(/C=N/NC(=Nc2ccc(C)cc2)c2nc3ccccc3s2)ccc1O	WT yeast gro inh 75 (no result: ROMK mod)
Cc1ccccc1-c1nc(CS(=O)(=O)CC(=O)NCCN2CCOCC2)c(C)o1	NCF1 inh 69 (no result: ROMK mod)
Cc1ccc(N=Nc2ccc(O)c3ncccc23)cc1	Cl transport mod 11, WT yeast gro inh 64
CC(C)C(NC(=O)C(NC(=O)C1OC2OC(C)(C)OC2C2OC(C)(C)OC12)C(C)C)C(=O)O (centres undefined)	none
COc1cc(SC)ccc1C(=O)NCCOc1ccc(Cl)cc1	WT yeast gro inh 62 (no result: ROMK mod)
CC/C(C)=N/Nc1cccc([N+](=O)[O-])c1	WT yeast gro inh 67 (no result: ROMK mod)
CC(=O)c1ccc(Nc2ccc(-c3ccccc3F)nn2)cc1	none
CC(C)CCNC(=O)CN(CC1CCCO1)C(=O)CCC(=O)Nc1ccccn1 (centres undefined)	WT yeast gro inh 70 (no result: ROMK mod)
COc1cc(C(=O)Oc2cccc(C=O)c2)cc(OC)c1OC	none (no result: ROMK mod)
